Results as given in ChEMBL document CHEMBL3526126, “Amide hydrolysis of a novel chemical series of microsomal prostaglandin E synthase-1 inhibitors induces kidney toxicity in the rat” (Drug Metab Dispos, 2013).
≈ marks a conversion by molar mass, not a printed value. Blank lines part the entries; values can stand above or below the compound they belong to.

Experiments:
[1] = AUC (0 to 24 hrs) in Wistar Hannover rat at 2000 umol/kg, po qd measured on day 1; details: plasma
[2] = Cmax in Sprague-Dawley rat at 2000 umol/kg, po qd administered for 7 days measured on day 7; type: ADME, organism-based; design: dose 2000 umol/kg, route oral; details: in vivo
Method in brief: (§1)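 Toxicity study 2: 2 female satellite rats per dose group. Dosing was once daily by oral gavage (10 ml/kg) for 7 days. Tail-vein EDTA blood was taken at 2, 4, 6, 7 and 24 h on day 1 and on day 7, then chilled and centrifuged to plasma. Parent and M1 were quantified by LC-MS/MS, with M1 measured in negative electrospray mode.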

Rattus norvegicus [3] = experiment: Toxicity in Wistar Hannover rat kidney assessed as histopathogical changes at 500 to 2000 umol/kg, po qd administered for 7 days measured on day 8 by hematoxylin/eosin staining-based light microscopic analysis; type: organism-based; details: in vivo, 168 h
Method in brief: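 Wistar Hannover rats, about 8 weeks old, were gavaged once daily (10 ml/kg) for 7 days. One day after the last dose they were killed by carotid exsanguination under isoflurane/oxygen. Kidneys were fixed in buffered formalin, embedded in paraffin, sectioned, stained with hematoxylin and eosin, and examined by light microscopy.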

Rattus norvegicus [4] = experiment: Toxicity in Wistar Hannover rat kidney assessed as increase in plasma urea level at 500 to 2000 umol/kg, po qd administered for 7 days measured on day 7; type: organism-based; details: in vivo, 168 h
Method in brief: (§2)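 Wistar Hannover rats, about 8 weeks old, were acclimatized about 2 weeks and randomized by body weight. Dosing was by oral gavage (10 ml/kg) once daily for 7 days, with vehicle controls. At the end of dosing, plasma (lithium heparin) was taken from the orbital plexus under isoflurane/oxygen anaesthesia, and urea and creatinine were measured.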

[5] = Solubility in rat urine at pH 7 after 5 hrs; type: physicochemical
Method in brief: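 Samples in rat urine at pH 7.0 were incubated at 37°C for 5 hours. They were analysed by HPLC on a C18 column with photodiode array and single mass detection.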

Rattus norvegicus [6] = experiment: Toxicity in Wistar Hannover rat kidney assessed as increase in plasma creatinine level at 500 to 2000 umol/kg, po qd administered for 7 days measured on day 7; type: organism-based; details: in vivo, 168 h
Method in brief: as §2

[7] = Cmax in Wistar Hannover rat at 2000 umol/kg, po qd measured on day 1; details: in vivo
[8] = AUC (0 to 24 hrs) in Wistar Hannover rat at 500 umol/kg, po qd measured on day 1; details: plasma
[9] = AUC (0 to 24 hrs) in Sprague-Dawley rat at 500 umol/kg, po qd administered for 7 days measured on day 7; type: ADME, organism-based; design: dose 500 umol/kg, time < 24 hr, route oral; details: plasma
Method in brief: as §1

Rattus norvegicus [10] = experiment: Toxicity in Wistar Hannover rat kidney assessed as crystals in urine at 500 to 2000 umol/kg, po qd administered for 7 days measured on day 7; type: organism-based; details: in vivo, 168 h
[11] = Cmax in Wistar Hannover rat at 500 umol/kg, po qd measured on day 1; details: in vivo
[12] = Cmax in Sprague-Dawley rat at 500 umol/kg, po qd administered for 7 days measured on day 7; type: ADME, organism-based; design: dose 500 umol/kg, route oral; details: in vivo
Method in brief: as §1

Rattus norvegicus [13] = experiment: Drug level in Wistar Hannover rat treated with [14C]-AZ'7847 at 500 umol/kg, po qd administered for 7 days measured on day 7 by radio monitoring method; type: ADME, organism-based; details: in vivo, 168 h
[14] = AUC (0 to 24 hrs) in Sprague-Dawley rat at 2000 umol/kg, po qd administered for 7 days measured on day 7; type: ADME, organism-based; design: time < 24 hr, dose 2000 umol/kg, route oral; details: plasma
Method in brief: as §1

Rattus norvegicus [15] = experiment: Drug metabolism in Wistar Hannover rat assessed as formation of benzene-1,2-disulfonamide metabolite M1 in plasma at 500 umol/kg, po qd administered for 7 days measured on day 7 by radio monitoring method; type: ADME, organism-based; details: in vivo, 168 h
[16] = Cmax in Sprague-Dawley rat at 435 umol/kg, po qd administered for 14 days measured on day 14; type: ADME, organism-based; design: dose 435 umol/kg, route oral; details: in vivo
Method in brief: (§3)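 Toxicity study 3: 5 female animals per dose group for TK. The compound was given as a solution in 15% (w/v) hydroxypropyl-β-cyclodextrin in 0.2 M meglumine, by oral gavage (10 ml/kg) once daily for 14 days. Blood was microsampled at 2, 4, 6, 7 and 24 h on day 1 and on the last dosing day. Parent only was measured, not M1.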

Rattus norvegicus [17] = experiment: Toxicity in Wistar Hannover rat kidney assessed as crystals in urine at 435 to 900 umol/kg, po qd administered for 14 days measured on day 14; type: organism-based; details: in vivo, 336 h
[18] = AUC (0 to 24 hrs) in Sprague-Dawley rat at 10 umol/kg, po qd measured on day 1; type: ADME, organism-based; design: dose 10 umol/kg, time < 24 hr, route oral; details: plasma
Method in brief: (§4)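 Single-dose PK in male Sprague-Dawley rats (n = 3). Plasma was profiled over time for parent and for the amide-hydrolysis metabolite M1, and AUC0–24 and Cmax were derived. The dosing protocol follows earlier work.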

Rattus norvegicus [19] = experiment: Toxicity in Wistar Hannover rat kidney assessed as change in plasma chemistry parameter at 435 umol/kg, po qd administered for 14 days measured on day 14; type: organism-based; details: in vivo, 336 h
Method in brief: (§5)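 Female Wistar Hannover rats (10 per group), about 8 weeks old, were dosed by oral gavage (10 ml/kg) once daily for 14 days. The compound was given as a solution in 15% (w/v) hydroxypropyl-β-cyclodextrin in 0.2 M meglumine. At the end of dosing, plasma (lithium heparin) was taken from the orbital plexus under isoflurane/oxygen anaesthesia for plasma chemistry.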

[20] = Cmax in Sprague-Dawley rat at 10 umol/kg, po qd measured on day 1; type: ADME, organism-based; design: dose 10 umol/kg, route oral; details: in vivo
Method in brief: as §4

[21] = AUC (0 to 24 hrs) in Sprague-Dawley rat at 435 umol/kg, po qd measured on day 1; type: ADME, organism-based; design: dose 435 umol/kg, time < 24 hr, route oral; details: plasma
Method in brief: as §3

[22] = AUC (0 to 24 hrs) in Sprague-Dawley rat at 900 umol/kg, po qd administered for 14 days measured on day 14; type: ADME, organism-based; design: dose 900 umol/kg, time < 24 hr, route oral; details: plasma
Method in brief: as §3

[23] = Cmax in Sprague-Dawley rat at 435 umol/kg, po qd measured on day 1; type: ADME, organism-based; design: dose 435 umol/kg, route oral; details: in vivo
Method in brief: as §3

Rattus norvegicus [24] = experiment: Toxicity in Wistar Hannover rat kidney assessed as increase in plasma urea level at 435 to 900 umol/kg, po qd administered for 14 days measured on day 14; type: organism-based; details: in vivo, 336 h
Method in brief: as §5

Rattus norvegicus [25] = experiment: Toxicity in Wistar Hannover rat kidney assessed as increase in plasma creatinine level at 435 to 900 umol/kg, po qd administered for 14 days measured on day 14; type: organism-based; details: in vivo, 336 h, in the assay text read “900 umol/kg” for “435 to 900 umol/kg”
Method in brief: as §5

[26] = Drug metabolism in cryopreserved human hepatocytes assessed as amide hydrolysis at 1 to 10 uM by LC-MS analysis; type: ADME, cell-based, Hepatocyte
Method in brief: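 Hepatocytes at 1 × 10^6 cells/ml in William's medium incubated at 37°C with gentle shaking under 5% CO2. Substrate was at […]. Metabolites were analysed by LC-MS.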

[27] = AUC (0 to 24 hrs) in Sprague-Dawley rat at 900 umol/kg, po qd measured on day 1; type: ADME, organism-based; design: time < 24 hr, dose 900 umol/kg, route oral; details: plasma
Method in brief: as §3

[28] = Cmax in Sprague-Dawley rat at 900 umol/kg, po qd measured on day 1; type: ADME, organism-based; design: dose 900 umol/kg, route oral; details: in vivo
Method in brief: as §3

[29] = AUC (0 to 24 hrs) in Sprague-Dawley rat at 435 umol/kg, po qd administered for 14 days measured on day 14; type: ADME, organism-based; design: dose 435 umol/kg, time < 24 hr, route oral; details: plasma
Method in brief: as §3

[30] = Cmax in Sprague-Dawley rat at 900 umol/kg, po qd administered for 14 days measured on day 14; type: ADME, organism-based; design: dose 900 umol/kg, route oral; details: in vivo
Method in brief: as §3

AUC(0-t) at 24 h [1]: 1150 µM·h | Cmax [2]: 80 µM | solubility at 5 h [5]: 83 µM (≈ 19.6 µg/mL) | Cmax [7]: 66 µM | AUC(0-t) at 24 h [8]: 1080 µM·h | AUC at 24 h [9]: 1300 µM·h | Cmax [11]: 57 µM | Cmax [12]: 70 µM | Drug metabolism (Rattus norvegicus [13]): metabolite_detected | AUC at 24 h [14]: 1250 µM·h
SMILES: NS(=O)(=O)c1ccccc1S(N)(=O)=O
Activity (Rattus norvegicus [3]): Non-toxic | Activity (Rattus norvegicus [4]): Non-toxic | Activity (Rattus norvegicus [6]): Non-toxic | Activity (Rattus norvegicus [10]): Toxic

Drug metabolism (Rattus norvegicus [15]): metabolite_detected
SMILES: NS(=O)(=O)c1ccccc1S(=O)(=O)N[14C](=O)c1ccc(C#Cc2ccccc2)cc1

Cmax [16]: 415 µM | AUC(0-t) at 24 h [18]: 58 µM·h | Cmax [20]: 11 µM | AUC(0-t) at 24 h [21]: 2220 µM·h | AUC at 24 h [22]: 5000 µM·h | Cmax [23]: 375 µM | Drug metabolism [26]: metabolite_not_detected | AUC(0-t) at 24 h [27]: 5030 µM·h | Cmax [28]: 540 µM | AUC at 24 h [29]: 2520 µM·h | Cmax [30]: 480 µM
SMILES: Cc1cc(C(=O)NS(=O)(=O)c2ccccc2S(N)(=O)=O)ccc1C#CC1CCC1
Activity (Rattus norvegicus [17]): Toxic | Activity (Rattus norvegicus [19]): Non-toxic | Activity (Rattus norvegicus [24]): Toxic | Activity (Rattus norvegicus [25]): Toxic
